Measurements published in ChEMBL document CHEMBL1123619, “Isothiourea derivatives of 6-phenyl-2,3,5,6-tetrahydroimidazo[2,1-b]thiazole with broad-spectrum anthelmintic activity” (J Med Chem, 1987).

Legend:
Ovis aries [1] = test: Antihelmethic activity expressed as the percentage of worms eliminated in the feces in sheep small intestine at peroral dose of 30 mg/kg against Strongyloides papillosus; type: functional; conditions: route oral
How it was run: (§1)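 Sheep given a single dose, oral or subcutaneous. Total daily feces collected for 4 days after treatment and examined for expelled worms. Necropsy at day 7 after dosing; lungs, liver and gastrointestinal tract removed and remaining worms identified. Activity calculated by comparing worms passed in feces with those remaining at autopsy. Single animals per test unless otherwise indicated.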

Ovis aries [2] = organism: Ovis aries; test: Antihelmethic activity expressed as the percentage of worms eliminated in the feces in sheep species.; type: functional
How it was run: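 Sheep; total daily faeces collected for 4 days after treatment and searched for expelled worms; necropsy 7 days post-dose with lungs, liver and GI tract examined and worms identified; activity from worms passed in faeces versus worms remaining in host at autopsy.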

Ovis aries [3] = test: Antihelmethic activity expressed as the percentage of worms eliminated in the feces in sheep large bowl at peroral dose of 15 mg/kg against chabertia ovina.; type: functional; conditions: route oral; how it was run: as §1
Ovis aries [4] = test: Antihelmethic activity expressed as the percentage of worms eliminated in the feces in sheep small intestine at peroral dose of 30 mg/kg against Trichostrongylus axei; type: functional; conditions: route oral; how it was run: as §1
Ovis aries [5] = test: Toxic activity expressed as the percentage against liver fluke in the sheep at 300 mg/kg peroral administration of dose; no toxic symptoms observed; type: ADME, organism-based; parameters: dose 300 mg/kg, route oral; conditions: in vivo, po
Ovis aries [6] = test: Antihelmethic activity expressed as the percentage of worms eliminated in the feces in sheep small intestine at subcuteneous dose of 30 mg/kg against Strongyloides papillosus; type: functional; how it was run: as §1
Mus musculus = test: Nematocidal activity against Nematospiroides dubius induced necropsy in mouse, after oral administration of 25 mg/kg of the compound; type: functional
How it was run: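 Seven-week-old female LACA mice infected orally with 100 N. dubius L3 larvae; single gavage dose given at day 10 of infection, groups of four mice; necropsy 4 days later; percent activity from worm burdens of treated versus untreated groups.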

Ovis aries [7] = test: Antihelmethic activity expressed as the percentage of worms eliminated in the feces in sheep small intestine at subcuteneous dose of 30 mg/kg against Bunostomum trigonocephalum.; type: functional; how it was run: as §1
Ovis aries [8] = test: Antihelmethic activity expressed as the percentage of worms eliminated in the feces in sheep small intestine at peroral dose of 30 mg/kg against Cooperia curticei; type: functional; conditions: route oral; how it was run: as §1
Ovis aries [9] = test: Antihelmethic activity expressed as the percentage of worms eliminated in the feces in sheep small intestine at subcuteneous dose of 30 mg/kg against Nematodirus species; type: functional; how it was run: as §1
Ovis aries [10] = test: Antihelmethic activity expressed as the percentage of worms eliminated in the feces in sheep large bowel at peroral dose of 30 mg/kg against Trichuris ovis.; type: functional; conditions: route oral; how it was run: as §1
Ovis aries [11] = test: Anthelmintic activity against adult liver fluke (Fasciola hepatica) in sheep, after peroral administration of 20 mg/kg was determined; type: functional; conditions: route oral
How it was run: (§2)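 Sheep dosed with a single oral dose. Fecal fluke egg output monitored after treatment. Animals necropsied only if the fecal egg count fell. Postmortem Fasciola hepatica burdens compared with untreated control sheep (mean of 10 controls). Single animals per test unless otherwise indicated, with group size given in parentheses. I denotes no effect on fecal fluke egg output.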

Fasciola hepatica = test: Anthelmintic activity against adult liver fluke (Fasciola hepatica) in sheep following 30 mg/kg p.o.; type: functional; conditions: route oral; how it was run: as §2
Ovis aries [12] = test: Antihelmethic activity expressed as the percentage of worms eliminated in the feces in sheep small intestine at peroral dose of 15 mg/kg against Nematodirus species; type: functional; conditions: route oral; how it was run: as §1
Ovis aries [13] = test: Antihelmethic activity expressed as the percentage of worms eliminated in the feces in sheep small intestine at subcuteneous dose of 30 mg/kg against Trichostrongylus axei; type: functional; how it was run: as §1
Ovis aries [14] = test: Antihelmethic activity expressed as the percentage of worms eliminated in the feces in sheep small intestine at peroral dose of 30 mg/kg against Nematodirus species; type: functional; conditions: route oral; how it was run: as §1

CS/C(=N\c1cccc(C2CN3CCSC3=N2)c1)Nc1ccc(C#N)cc1 (stereo unspecified)
Activity (Ovis aries [1]): 100% | Activity (Ovis aries [2]): 100% | Activity (Ovis aries [3]): 99% | Activity (Ovis aries [4]): 100% | Activity (Ovis aries [5]): no toxic symptoms | Activity (Ovis aries [6]): 100% | Activity (Mus musculus): 68% | Activity (Ovis aries [7]): 100% | Activity (Ovis aries [8]): 100% | Activity (Ovis aries [9]): 100% | Activity (Ovis aries [10]): 100% | Activity (Ovis aries [11]): 89% | Activity (Fasciola hepatica): 97% | Activity (Ovis aries [12]): 100% | Activity (Ovis aries [13]): 100% | Activity (Ovis aries [14]): 73%
